ChEMBL document CHEMBL1151458, “Comparative analysis of the bactericidal activities of amphibian peptide analogues against multidrug-resistant nosocomial bacterial strains” (2008)
Activity calls are given as the source filed them.

Key:
Pseudomonas aeruginosa [1] = test: Bactericidal activity against Pseudomonas aeruginosa isolate 1 with AMP-CFZ-CIP-CTX-CXM-GEN-LVX-SXT-TET resistance phenotype assessed as concentration required for >= 3 log10 CFU/ml reduction in viable bacteria in 20% heat-inactivated human serum after 1.5 hrs by liquid microdilution assay; type: functional
In short: (§1)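 The buffer microdilution kill assay (1 × 10^7 CFU/ml mid-log cells, 10 μl in 100 μl, 37°C, 1.5 h, CFU on tryptone soy agar after 24 h) with serum added to 20% or 40% final. Serum was pooled from five healthy donors, clotted at room temperature, spun at 300 × g and heat-inactivated at 56°C for 30 min.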

[2] = tested on: Stenotrophomonas maltophilia; test: Bactericidal activity against Stenotrophomonas maltophilia isolate 4 with AMK-CAZ-CIP-FEP-IPM-SAM-TZP resistance phenotype assessed as concentration required for >= 3 log10 CFU/ml reduction in viable bacteria in sodium phosphate buffer at pH 7.4 after 1.5 hrs by liquid microdilution assay; type: functional
In short: (§2)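 Clinical multidrug-resistant isolates grown to mid-log in tryptone soy broth and stored frozen. Exponential cells resuspended in 10 mM sodium phosphate buffer, pH 7.4, at 1 × 10^7 CFU/ml; 10 μl incubated with graded peptide concentrations in 100 μl at 37°C for 1.5 h. Plated on tryptone soy agar, CFU read after 24 h at 37°C. Peptide stocks in 20% ethanol.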

Pseudomonas aeruginosa [3] = test: Bactericidal activity against Pseudomonas aeruginosa isolate 3 with AMP-CFZ-CTX-CIP-GEN-IPM-LVX-SXT-TET-TOB resistance phenotype assessed as concentration required for >= 3 log10 CFU/ml reduction in viable bacteria in sodium phosphate buffer at pH 7.4 after 1.5 hrs by liquid microdilution assay; type: functional; in short: as §2
Enterococcus faecium [4] = test: Bactericidal activity against Enterococcus faecium isolate 3 with AMP-CIP-CTX-ERY-GEN-LVX-SXT-TEC-VAN resistance phenotype assessed as concentration required for >= 3 log10 CFU/ml reduction in viable bacteria in sodium phosphate buffer at pH 7.4 after 1.5 hrs by liquid microdilution assay; type: functional; in short: as §2
Staphylococcus aureus [5] = test: Bactericidal activity against Staphylococcus aureus isolate 3 with AMC-AMP-CIP-ERY-GEN-LVX-OXA resistance phenotype assessed as concentration required for >= 3 log10 CFU/ml reduction in viable bacteria in sodium phosphate buffer at pH 7.4 after 1.5 hrs by liquid microdilution assay; type: functional; in short: as §2
Pseudomonas aeruginosa [6] = test: Bactericidal activity against Pseudomonas aeruginosa isolate 2 with AMP-CFZ-CIP-CTX-CXM-GEN-LVX-IPM-MEM-SXT-TET resistance phenotype assessed as concentration required for >= 3 log10 CFU/ml reduction in viable bacteria in sodium phosphate buffer at pH 7.4 after 1.5 hrs by liquid microdilution assay; type: functional; in short: as §2
Staphylococcus aureus [7] = test: Bactericidal activity against Staphylococcus aureus isolate 1 with AMC-AMP-CIP-ERY-GEN-OXA-RIF resistance phenotype assessed as concentration required for >= 3 log10 CFU/ml reduction in viable bacteria in sodium phosphate buffer at pH 7.4 after 1.5 hrs by liquid microdilution assay; type: functional; in short: as §2
Acinetobacter baumannii [8] = test: Bactericidal activity against Acinetobacter baumannii isolate 3 with AMP-AMC-CFZ-CIP-IPM-SXT-TET-TOB resistance phenotype assessed as concentration required for >= 3 log10 CFU/ml reduction in viable bacteria in sodium phosphate buffer at pH 7.4 after 1.5 hrs by liquid microdilution assay; type: functional; in short: as §2
Acinetobacter baumannii [9] = test: Antimicrobial activity against Acinetobacter baumannii isolate 3 with AMP-AMC-CFZ-CIP-IPM-SXT-TET-TOB resistance phenotype assessed as time to kill at bactericidal concentration; type: functional
In short: (§3)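 Time-kill in 10 mM sodium phosphate buffer, pH 7.4: 1 × 10^7 CFU/ml mid-log clinical isolate (10 μl) exposed at 37°C to peptide at the 1.5-h bactericidal concentration or twofold that, in 100 μl. Samples taken from 2 min onward, plated on tryptone soy agar, CFU counted after 24 h at 37°C. Killing taken as ≥3 log10 CFU/ml drop.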

Enterococcus faecium [10] = test: Antimicrobial activity against Enterococcus faecium isolate 3 with AMP-CIP-CTX-ERY-GEN-LVX-SXT-TEC-VAN resistance phenotype assessed as time to kill at bactericidal concentration; type: functional; in short: as §3
[11] = tested on: Stenotrophomonas maltophilia; test: Bactericidal activity against Stenotrophomonas maltophilia isolate 2 with AMK-CIP-CTX-IPM-MEM-SAM-TZP resistance phenotype assessed as concentration required for >= 3 log10 CFU/ml reduction in viable bacteria in 20% heat-inactivated human serum after 1.5 hrs by liquid microdilution assay; type: functional; in short: as §1
[12] = tested on: Stenotrophomonas maltophilia; test: Antimicrobial activity against Stenotrophomonas maltophilia isolate 2 with AMK-CIP-CTX-IPM-MEM-SAM-TZP resistance phenotype assessed as assessed as time to kill at twofold bactericidal concentration; type: functional; in short: as §3
Enterococcus faecium [13] = test: Antimicrobial activity against Enterococcus faecium isolate 3 with AMP-CIP-CTX-ERY-GEN-LVX-SXT-TEC-VAN resistance phenotype assessed as time to kill at twofold the bactericidal concentration; type: functional, organism-based; in short: as §3
Enterococcus faecium [14] = test: Bactericidal activity against Enterococcus faecium isolate 6 with AMP-AMC-CLI-CRO-CTX-CIP-ERY-GEN-KAN-LVX-SXT-VAN resistance phenotype assessed as concentration required for >= 3 log10 CFU/ml reduction in viable bacteria in sodium phosphate buffer at pH 7.4 after 1.5 hrs by liquid microdilution assay; type: functional; in short: as §2
[15] = tested on: Stenotrophomonas maltophilia; test: Bactericidal activity against Stenotrophomonas maltophilia isolate 2 with AMK-CIP-CTX-IPM-MEM-SAM-TZP resistance phenotype assessed as concentration required for >= 3 log10 CFU/ml reduction in viable bacteria in sodium phosphate buffer at pH 7.4 after 1.5 hrs by liquid microdilution assay; type: functional; in short: as §2
Acinetobacter baumannii [16] = test: Bactericidal activity against Acinetobacter baumannii isolate 3 with AMP-AMC-CFZ-CIP-IPM-SXT-TET-TOB resistance phenotype assessed as concentration required for >= 3 log10 CFU/ml reduction in viable bacteria in 20% heat-inactivated human serum after 1.5 hrs by liquid microdilution assay; type: functional; in short: as §1
Acinetobacter baumannii [17] = test: Bactericidal activity against Acinetobacter baumannii isolate 1 with AMP-AMC-CFZ-CIP-IPM-LVX-PIP-SXT-TET resistance phenotype assessed as concentration required for >= 3 log10 CFU/ml reduction in viable bacteria in sodium phosphate buffer at pH 7.4 after 1.5 hrs by liquid microdilution assay; type: functional; in short: as §2
Enterococcus faecium [18] = test: Bactericidal activity against Enterococcus faecium isolate 5 with AMP-AMC-CIP-CLI-ERY-GEN-KAN-LVX-SXT-TEC-VAN resistance phenotype assessed as concentration required for >= 3 log10 CFU/ml reduction in viable bacteria in sodium phosphate buffer at pH 7.4 after 1.5 hrs by liquid microdilution assay; type: functional; in short: as §2
Staphylococcus aureus [19] = test: Antimicrobial activity against Staphylococcus aureus isolate 1 with AMC-AMP-CIP-ERY-GEN-OXA-RIF resistance phenotype at twofold the bactericidal concentration within 30 mins; type: functional, organism-based; in short: as §3
[20] = tested on: Stenotrophomonas maltophilia; test: Bactericidal activity against Stenotrophomonas maltophilia isolate 1 with AMK-CIP-CTX-IPM-MEM-SAM-TZP resistance phenotype assessed as concentration required for >= 3 log10 CFU/ml reduction in viable bacteria in sodium phosphate buffer at pH 7.4 after 1.5 hrs by liquid microdilution assay; type: functional; in short: as §2
Pseudomonas aeruginosa [21] = test: Antimicrobial activity against Pseudomonas aeruginosa isolate 1 with AMP-CFZ-CIP-CTX-CXM-GEN-LVX-SXT-TET resistance phenotype at twofold bactericidal concentration after 10 to 30 mins by time kill assay; type: functional, organism-based; in short: as §3
Pseudomonas aeruginosa [22] = test: Bactericidal activity against Pseudomonas aeruginosa isolate 1 with AMP-CFZ-CIP-CTX-CXM-GEN-LVX-SXT-TET resistance phenotype assessed as concentration required for >= 3 log10 CFU/ml reduction in viable bacteria in sodium phosphate buffer at pH 7.4 after 1.5 hrs by liquid microdilution assay; type: functional; in short: as §2
Enterococcus faecium [23] = test: Bactericidal activity against Enterococcus faecium isolate 3 with AMP-CIP-CTX-ERY-GEN-LVX-SXT-TEC-VAN resistance phenotype assessed as concentration required for >= 3 log10 CFU/ml reduction in viable bacteria in 20% heat-inactivated human serum after 1.5 hrs by liquid microdilution assay; type: functional; in short: as §1
Acinetobacter baumannii [24] = test: Bactericidal activity against Acinetobacter baumannii isolate 2 with AMP-CFZ-CIP-LVX-PIP-SXT resistance phenotype assessed as concentration required for >= 3 log10 CFU/ml reduction in viable bacteria in sodium phosphate buffer at pH 7.4 after 1.5 hrs by liquid microdilution assay; type: functional; in short: as §2
Staphylococcus aureus [25] = test: Bactericidal activity against Staphylococcus aureus isolate 1 with AMC-AMP-CIP-ERY-GEN-OXA-RIF resistance phenotype assessed as concentration required for >= 3 log10 CFU/ml reduction in viable bacteria in 20% heat-inactivated human serum after 1.5 hrs by liquid microdilution assay; type: functional; in short: as §1
Pseudomonas aeruginosa [26] = test: Antimicrobial activity against Pseudomonas aeruginosa isolate 1 with AMP-CFZ-CIP-CTX-CXM-GEN-LVX-SXT-TET resistance phenotype at bactericidal concentration after 30 mins by time kill assay; type: functional, organism-based; in short: as §3
Staphylococcus aureus [27] = test: Bactericidal activity against Staphylococcus aureus isolate 2 with AMC-AMP-CIP-ERY-GEN-LVX-OXA-RIF-TET resistance phenotype assessed as concentration required for >= 3 log10 CFU/ml reduction in viable bacteria in sodium phosphate buffer at pH 7.4 after 1.5 hrs by liquid microdilution assay; type: functional; in short: as §2

H-IIGPVLGLVGSALGGLLKKI-NH2 [BOMBININ H2]
2 min: Time (Acinetobacter baumannii [9]) | Time [12]
5 min: Time (Enterococcus faecium [10])
4 µM: Activity (Enterococcus faecium [4]) | Activity (Enterococcus faecium [14]) | Activity [15] | Activity [20] | Activity (Acinetobacter baumannii [24])
128 µM: Activity (Pseudomonas aeruginosa [1]) | Activity [11] | Activity (Acinetobacter baumannii [16])
16 µM: Activity [2] | Activity (Pseudomonas aeruginosa [6]) | Activity (Staphylococcus aureus [7]) | Activity (Pseudomonas aeruginosa [22]) | Activity (Staphylococcus aureus [27])
inactive: Activity (Enterococcus faecium [13]) | Activity (Staphylococcus aureus [19]) | Activity (Pseudomonas aeruginosa [26])
8 µM: Activity (Pseudomonas aeruginosa [3]) | Activity (Staphylococcus aureus [5]) | Activity (Acinetobacter baumannii [8]) | Activity (Acinetobacter baumannii [17]) | Activity (Enterococcus faecium [18])
64 µM: Activity (Enterococcus faecium [23]) | Activity (Staphylococcus aureus [25])
active: Activity (Pseudomonas aeruginosa [21])
